Experiment [1] can be described thus: reducers of endogenous Her2 protein level, primary screen, SKBR3 breast tumor cells, AlphaScreen, ATP viability (AID 461;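 active = Her2 level under about 52% in both replicate screens, with viability over 70% of control, limit read from the data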;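 as to Her2 level: lower value means less Her2 protein in the cells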;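 as to viability: percent of carrier control wells set as 100% viability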). The conditions noted are these: 18-24 h, measured here: SKBR3 viability, ATP luminescence, at 10 µM.
The target in experiment [2] is Receptor tyrosine-protein kinase erbB-2 (Homo sapiens) (UniProt P04626). Described as above. Particulars: 18-24 h, at 10 µM, stronger effect = lower value.
Experiment [3] in a line: SK-BR-3 cell growth inhibitors, pilot screen, 24 h, human (AID 572).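 Also: compound exposure lasted between 18 and 24 h rather than exactly 24 h; 100% = carrier-treated control wells.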 The conditions noted are these: SK-BR-3 viability, CellTiter-Glo luminescence, at 10 µM, stronger effect = lower value. On the technique in general: Cellular ATP, detected with luciferase, serves as a proxy for viable cell number.
The nature of experiment [4]: HUVEC growth inhibition – cell-based, human, primary screen (AID 575;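 active = viability at or below 30% in both replicate assays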;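 also: 100% = median of untreated cell wells with 0.1% DMSO on each plate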). Particulars: HUVEC proliferation, CellTiter-Glo luminescence, 72 h; at 10 µM; stronger effect = lower value. Summed up:
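Timing: 72 h treatment at 37 °C; material: HUVEC primary cells; technique: CellTiter-Glo luminescence measuring cellular ATP; controls: vehicle and MePR control wells; measure: percent of median DMSO-control luminescence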

Experiment [5] is described as follows: growth inhibitors of H69AR lung tumor, primary screen, human, duplicate replicates (AID 580;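 active = viability at or under a set limit in both replicates, limit being median viability minus 3 SD, cut at about 48% in these data, passing the limit was not always enough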;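 also: 100% = mean luminescence of untreated wells and 0% = no signal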). The conditions noted are these: H69AR lung tumor cells viability, ATP luminescence, 72 h; at 10 µM; stronger effect = lower value.
Experiment [6] in a line: reversal of MRP1-mediated doxorubicin resistance, pilot screen, H69AR cells, doxorubicin co-treatment (AID 601;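 active = viability loss from added drug above about 55%, and viability with drug at most 40%, in both replicates, limit read from the data, passing the limit was not always enough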). The conditions noted are these: CellTiter-Glo, 72 h, at 10 µM; for differential viability (reversal): stronger effect = higher value.
Experiment [7] in a line: 384-well plate pilot, post-Golgi transport modulator project, inhibition of yeast transport mutant growth (AID 636; in the data active = inhibition above about 31%). Particulars: absorbance 615 nm, about 18 h, stronger effect = higher value.
Experiment [8] in a line: growth suppression of yeast trafficking mutant, preliminary HTS, modulators of trafficking downstream of Golgi apparatus project, 1536-format plate, OD 615 nm (AID 637; in the data active = inhibition above about 30%). Particulars: yeast transport mutant growth, absorbance 615 nm, 18 h; stronger effect = higher value.
Where [9] appears, read: H69AR cells + 2 uM doxorubicin, measured here: viability with 2 uM doxorubicin, stronger effect = lower value.
The mark [10] stands for this setting: H69AR cells, compound alone cytotoxicity.

The record followed here is PubChem BioAssay.

Calls of active or inactive are those of the source.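 The calls were made as follows, unless noted: active = viability at or below 10% of carrier control in both of two separate runs; inconclusive = viability at or below 10% in only one of the two runs; inactive = the rest.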

As a reminder, the viability is a read-out of living cells in per cent, often relative to untreated cells. The term inhibition denotes the drop in the measured response relative to a control, in per cent.

Chain of Receptor tyrosine-protein kinase erbB-2 (Homo sapiens) (P04626 whole entry, looked up): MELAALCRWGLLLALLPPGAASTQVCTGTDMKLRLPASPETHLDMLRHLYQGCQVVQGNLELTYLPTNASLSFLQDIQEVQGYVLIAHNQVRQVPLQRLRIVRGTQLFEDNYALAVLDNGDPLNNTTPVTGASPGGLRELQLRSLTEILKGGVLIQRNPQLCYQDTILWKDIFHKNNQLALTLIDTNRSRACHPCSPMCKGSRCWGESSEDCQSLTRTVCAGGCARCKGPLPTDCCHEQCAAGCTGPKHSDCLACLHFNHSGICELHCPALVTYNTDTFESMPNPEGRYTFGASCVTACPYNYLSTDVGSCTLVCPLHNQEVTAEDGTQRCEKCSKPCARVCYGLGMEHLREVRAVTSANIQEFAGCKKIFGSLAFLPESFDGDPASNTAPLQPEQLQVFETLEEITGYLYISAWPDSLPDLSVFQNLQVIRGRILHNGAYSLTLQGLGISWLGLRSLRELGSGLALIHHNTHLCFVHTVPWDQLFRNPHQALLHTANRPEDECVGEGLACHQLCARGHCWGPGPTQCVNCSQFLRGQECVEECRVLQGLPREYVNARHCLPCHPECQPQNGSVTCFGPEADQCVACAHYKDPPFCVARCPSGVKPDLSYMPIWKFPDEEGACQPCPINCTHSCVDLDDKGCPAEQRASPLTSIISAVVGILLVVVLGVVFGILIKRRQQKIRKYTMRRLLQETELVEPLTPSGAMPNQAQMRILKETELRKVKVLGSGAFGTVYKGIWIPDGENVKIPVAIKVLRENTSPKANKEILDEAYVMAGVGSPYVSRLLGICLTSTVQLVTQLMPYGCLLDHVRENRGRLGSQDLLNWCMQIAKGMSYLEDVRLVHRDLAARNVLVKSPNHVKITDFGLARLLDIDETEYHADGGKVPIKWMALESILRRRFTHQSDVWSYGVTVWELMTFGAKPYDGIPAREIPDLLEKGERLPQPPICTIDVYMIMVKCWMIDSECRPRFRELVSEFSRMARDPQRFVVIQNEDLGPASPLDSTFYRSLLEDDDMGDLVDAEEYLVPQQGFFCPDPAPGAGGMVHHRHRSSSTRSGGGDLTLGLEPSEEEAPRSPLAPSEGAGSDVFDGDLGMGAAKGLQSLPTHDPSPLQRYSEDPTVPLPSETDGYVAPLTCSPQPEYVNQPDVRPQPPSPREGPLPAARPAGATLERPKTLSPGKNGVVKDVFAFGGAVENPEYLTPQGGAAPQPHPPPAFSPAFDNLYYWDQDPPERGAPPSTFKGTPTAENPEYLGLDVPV

As for `CCCCCc1c(O)c2ccccc2[nH]c1=O`, the viability in experiment [1] is 108%; in experiment [3] it was 108% (inactive); in experiment [4], 124% (inactive); in experiment [5], 98.1% (inactive); in experiment [6] (setting [9]), 94.5%; in experiment [6] (setting [10]), 98.1%. In addition, in experiment [2], the Her2 level is 91.5% (inactive). In addition, in experiment [6] (H69AR cells + 2 uM doxorubicin), the differential viability (reversal) is 3.62% (inactive). The inhibition was -1.71% (inactive) in experiment [7] and 2.46% (inactive) in experiment [8].
`CCOC(=O)CN1CC23C=CC(O2)C(C(=O)NC2CCCC2)C3C1=O` (stereo not given): the viability in experiment [1] is 86.5%; in experiment [3] it was 86.5% (inactive); in experiment [4] it was 106% (inactive); in experiment [5] it was 98.2% (inactive); in experiment [6] (setting [9]), 87.6%; in experiment [6] (setting [10]), 98.2%. In addition, the Her2 level in experiment [2] was 84% (inactive). The differential viability (reversal) in experiment [6] (H69AR cells + 2 uM doxorubicin) was 10.6% (inactive). Also, the inhibition is -0.64% (inactive) in experiment [7] and 4.33% (inactive) in experiment [8].
Regarding `CCc1ccccc1NC(=O)CN(c1cccc(OC)c1)S(C)(=O)=O`, the viability in experiment [1] was 112%; in experiment [3], 112% (inactive); in experiment [4] it was 110% (inactive); in experiment [5], 100% (inactive); in experiment [6] (setting [9]) it was 85.8%; in experiment [6] (setting [10]), 100%. Also, the Her2 level in experiment [2] is 124% (inactive). Besides, the differential viability (reversal) in experiment [6] (H69AR cells + 2 uM doxorubicin) is 14.6% (inactive). Also, the values for the inhibition in experiment [7] and in experiment [8] were -4% (inactive) and -7.74% (inactive), respectively.
For the compound `CCOc1ccc(C2CC(=O)NC3=C2C(=O)CCC3)cc1Cl` (stereo not given), the viability in experiment [1] is 108%; in experiment [3] it was 108% (inactive); in experiment [4] it was 88.4% (inactive); in experiment [5], 99.4% (inactive); in experiment [6] (setting [9]), 85.2%; in experiment [6] (setting [10]) it was 99.4%. Further, the Her2 level in experiment [2] is 97.5% (inactive). Besides, in experiment [6] (H69AR cells + 2 uM doxorubicin), the differential viability (reversal) is 14.2% (inactive). In addition, the inhibition in experiment [7] is -4.21% (inactive); in experiment [8], 0% (inactive).
`Cc1ccc2c(c1)CCCN2C(=O)Nc1ccc2c(c1)OCO2`: the viability was 95.5% in experiment [1]; 95.5% (inactive) in experiment [3]; 84.8% (inactive) in experiment [4]; 89.5% (inactive) in experiment [5]; 89.2% in experiment [6] (setting [9]); 89.5% in experiment [6] (setting [10]). Further, in experiment [2], the Her2 level is 79% (inactive). The differential viability (reversal) in experiment [6] (H69AR cells + 2 uM doxorubicin) was 0.28% (inactive). Besides, the results for the inhibition in experiment [7] and in experiment [8] were -6.27% (inactive) and 6.89% (inactive), respectively.
In the case of `Cc1cc(C(=O)CN2C(=O)c3ccccc3C2=O)c(C)n1Cc1cccs1`, the viability in experiment [1] is 122%; in experiment [3], 122% (inactive); in experiment [4], 111% (inactive); in experiment [5], 86.3% (inactive); in experiment [6] (setting [9]), 83%; in experiment [6] (setting [10]), 86.3%. In addition, the Her2 level in experiment [2] was 99% (inactive). In addition, the differential viability (reversal) in experiment [6] (H69AR cells + 2 uM doxorubicin) was 3.23% (inactive). The inhibition was -9.45% (inactive) in experiment [7] and 0% (inactive) in experiment [8].
For the compound `O=C(NCC(c1cccnc1)N1CCN(c2ccc(F)cc2)CC1)c1ccc(F)cc1` (stereo not given), the viability in experiment [1] is 90%; in experiment [3], 90% (inactive); in experiment [4] it was 103% (inactive); in experiment [5] it was 92.7% (inactive); in experiment [6] (setting [9]), 91%; in experiment [6] (setting [10]), 92.7%. Further, the Her2 level in experiment [2] is 86.5% (inactive). For the same compound, in experiment [6] (H69AR cells + 2 uM doxorubicin), the differential viability (reversal) was 1.7% (inactive). Moreover, the inhibition was -3.11% (inactive) in experiment [7] and 8.25% (inactive) in experiment [8].
For the compound `Cc1ccccc1-n1nnnc1SCC(=O)Nc1ccc(S(=O)(=O)N2CCCC2)cc1`, the viability in experiment [1] was 70.5%; in experiment [3], 70.5% (inactive); in experiment [4], 94.6% (inactive); in experiment [5] it was 85% (inactive); in experiment [6] (setting [9]), 88%; in experiment [6] (setting [10]), 85%. Further, the Her2 level in experiment [2] is 100% (inactive). In experiment [6] (H69AR cells + 2 uM doxorubicin), the differential viability (reversal) is -2.96% (inactive). Further, the figures for the inhibition in experiment [7] and in experiment [8] were 0.53% (inactive) and 2.1% (inactive), respectively.
Consider `CCCC(=O)Nc1cc(C)c(NC(=O)c2ccccn2)cn1`, for which the viability is 90.5% in experiment [1]; 90.5% (inactive) in experiment [3]; 92.2% (inactive) in experiment [4]; 99.4% (inactive) in experiment [5]; 90.1% in experiment [6] (setting [9]); 99.4% in experiment [6] (setting [10]). In experiment [2], the Her2 level is 92.5% (inactive). Moreover, the differential viability (reversal) in experiment [6] (H69AR cells + 2 uM doxorubicin) was 9.38% (inactive). Also, the values for the inhibition in experiment [7] and in experiment [8] were -5.06% (inactive) and -0.32% (inactive), respectively.
Consider `CCOC(=O)CSc1nc2cc(C(=O)NCc3ccco3)ccc2c(=O)n1-c1ccc(F)cc1`, for which the viability in experiment [1] is 86.5%; in experiment [3], 86.5% (inactive); in experiment [4], 71.4% (inactive); in experiment [5], 87.5% (inactive); in experiment [6] (setting [9]), 75.6%; in experiment [6] (setting [10]) it was 87.5%. Moreover, the Her2 level in experiment [2] is 105% (inactive). Also, the differential viability (reversal) in experiment [6] (H69AR cells + 2 uM doxorubicin) is 12% (inactive). Further, the inhibition in experiment [7] was -0.93% (inactive); in experiment [8] it was 12.8% (inactive).
Turning to `COc1cccc(NC(=O)CSc2nnc(-c3cc(-c4ccccn4)nc4ccccc34)o2)c1`, the viability was 94.5% in experiment [1]; 94.5% (inactive) in experiment [3]; 81% (inactive) in experiment [4]; 76.4% (inactive) in experiment [5]; 79.7% in experiment [6] (setting [9]); 76.4% in experiment [6] (setting [10]). For the same compound, the Her2 level in experiment [2] was 85% (inactive). Further, in experiment [6] (H69AR cells + 2 uM doxorubicin), the differential viability (reversal) is -3.28% (inactive). Besides, the inhibition was -1.22% (inactive) in experiment [7] and -4.6% (inactive) in experiment [8].
In the case of `Fc1ccc(Cn2nnc(-c3ccc(CN4CCOCC4)cc3)n2)cc1`, the viability was 88% in experiment [1]; 88% (inactive) in experiment [3]; 108% (inactive) in experiment [4]; 103% (inactive) in experiment [5]; 96.3% in experiment [6] (setting [9]); 103% in experiment [6] (setting [10]). Also, the Her2 level in experiment [2] was 122% (inactive). Further, the differential viability (reversal) in experiment [6] (H69AR cells + 2 uM doxorubicin) was 6.81% (inactive). In addition, the figures for the inhibition in experiment [7] and in experiment [8] were 84.7% (active) and 43% (active), respectively.
As to `CCCc1cn(S(=O)(=O)c2ccc(OC)cc2OC)nc1N`, the viability in experiment [1] is 98%; in experiment [3] it was 98% (inactive); in experiment [4], 92.8% (inactive); in experiment [5] it was 92.4% (inactive); in experiment [6] (setting [9]), 88.7%; in experiment [6] (setting [10]), 92.4%. Besides, the Her2 level in experiment [2] was 84.5% (inactive). The differential viability (reversal) in experiment [6] (H69AR cells + 2 uM doxorubicin) was 3.72% (inactive). Besides, the inhibition was -7.2% (inactive) in experiment [7] and 0% (inactive) in experiment [8].
Consider `N#CC1=C(N)Oc2n[nH]c(-c3ccncc3)c2C1c1ccsc1` (stereo not given), for which the viability was 88% in experiment [1]; 88% (inactive) in experiment [3]; 113% (inactive) in experiment [4]; 87.7% (inactive) in experiment [5]; 94.2% in experiment [6] (setting [9]); 87.7% in experiment [6] (setting [10]). Further, the Her2 level in experiment [2] is 95% (inactive). Moreover, the differential viability (reversal) in experiment [6] (H69AR cells + 2 uM doxorubicin) was -6.48% (inactive). In addition, the inhibition in experiment [7] is 0.53% (inactive); in experiment [8], -4% (inactive).
Consider `O=C(/C=N/O)Nc1cccnc1`, for which the viability in experiment [1] was 110%; in experiment [3], 110% (inactive); in experiment [4], 91.3% (inactive); in experiment [5] it was 83.2% (inactive); in experiment [6] (setting [9]), 89.6%; in experiment [6] (setting [10]), 83.2%. Also, the Her2 level in experiment [2] was 90% (inactive). Moreover, the differential viability (reversal) in experiment [6] (H69AR cells + 2 uM doxorubicin) was -6.35% (inactive). For the same compound, the results for the inhibition in experiment [7] and in experiment [8] were -1.84% (inactive) and 3.71% (inactive), respectively.
With `COC(=O)c1cnc2c(C(F)(F)F)cccc2c1OC`, the viability was 104% in experiment [1]; 104% (inactive) in experiment [3]; 97.6% (inactive) in experiment [4]; 98.4% (inactive) in experiment [5]; 86.8% in experiment [6] (setting [9]); 98.4% in experiment [6] (setting [10]). Further, in experiment [2], the Her2 level was 106% (inactive). Moreover, the differential viability (reversal) in experiment [6] (H69AR cells + 2 uM doxorubicin) is 11.6% (inactive). Besides, the inhibition in experiment [7] was -5.33% (inactive); in experiment [8], -1.31% (inactive).
